Bioassay records as filed in PubChem.
The list is not random: actives were taken first. Their share in the collection is about 1.9%.
MBD2 DNA inh = inhibitors of MBD2 binding to methylated DNA, primary screen, biochemical, TR-FRET, DNA-binding domain, human. MBD2 binding to methylated oligonucleotide. inhibition, % at 4.4 µM. actives 0.31% (n = 370,000); in the data active = inhibition above about 13%
Target sequence (Q9UBB5 whole entry, looked up, the tested form may be a part): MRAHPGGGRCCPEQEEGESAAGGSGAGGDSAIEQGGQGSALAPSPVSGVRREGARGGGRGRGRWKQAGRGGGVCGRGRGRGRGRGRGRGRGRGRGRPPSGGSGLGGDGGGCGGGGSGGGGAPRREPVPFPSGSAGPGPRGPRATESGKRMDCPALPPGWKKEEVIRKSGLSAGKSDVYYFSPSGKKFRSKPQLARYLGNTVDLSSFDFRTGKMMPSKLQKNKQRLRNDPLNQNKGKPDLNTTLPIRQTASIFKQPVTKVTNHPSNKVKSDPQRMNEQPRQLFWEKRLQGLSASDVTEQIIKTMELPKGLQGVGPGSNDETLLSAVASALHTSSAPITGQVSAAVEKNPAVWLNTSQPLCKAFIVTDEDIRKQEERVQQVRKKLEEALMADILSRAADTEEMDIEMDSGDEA
TDP2 inh = human TDP2 enzyme inhibitors, primary screen, biochemical, epi absorbance, recombinant enzyme. inhibition, % at 12.8 µM. T5PNP hydrolysis, p-nitrophenol absorbance 415 nm. actives 0.34% (n = 370,000). Tyrosyl-DNA phosphodiesterase 2 (Homo sapiens), O95551;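 active = inhibition above the mean of all tested compounds plus 3 SD, set per campaign, cut at about 25% in these data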
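Incubation: 2 h at 37 °C; Test system: recombinant human TDP2; Quantity: enzyme 120 nM; Read-out basis: percent inhibition; Medium: 50 mM Tris-HCl pH 7.5 with Mg2+, KCl, DTT, BSA; Repeats: single replicate; Compound: 12.8 µM single point, 1% DMSO; Signal: epi absorbance; Reagent: 5 mM T5PNP chromogenic substrate; Benchmarks: no-enzyme high, DMSO-plus-enzyme low.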
DDE Tn6 FP inh = inhibitors of Tn6 peptide binding to fibrin DD(E), primary screen, biochemical, fluorescence polarization, human fibrin, Tn6 probe. inhibition, % at 8.3 µM. AID 720509, 2013. Fibrinogen beta chain (Homo sapiens), P02675. actives 0.21% (n = 370,000). Fibrin DD(E) TRITC-Tn6 fluorescence polarization displacement;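 active = inhibition above a per-campaign cutoff: mean of compounds within control limits plus 3 SD, cut at about 15% in these data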
LEDGF integ inh = blockers of LEDGF/p75-dependent integrase strand transfer – biochemical, TR-FRET, high throughput, primary screen. HIV-1 integrase (with human LEDGF/p75). TR-FRET IN-LEDGF/p75 DNA integration, Eu/Cy5. inhibition, % at 3.7 µM. actives 0.64% (n = 370,000);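 active = inhibition above the screen-wide mean plus 3 SD, cut at about 13% in these data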;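 also: signal is the Cy5 over europium emission ratio at 671 and 618 nm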
UHRF1 MBD2 ctr = UHRF1 methylated DNA binding inhibitors, primary screen, counter-screen for MBD2 inhibitor project, biochemical, TR-FRET, human UHRF1, single concentration; UHRF1 binding to methylated oligo; inhibition, % at 4.4 µM; actives 0.75% (n = 370,000); E3 ubiquitin-protein ligase UHRF1 (Homo sapiens), Q96T88; in the data active = inhibition above about 21%;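 also: UHRF1 SRA domain binding a hemimethylated CpG hairpin DNA probe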
DDE Tn7 FP inh = inhibitors of Tn7 peptide binding to fibrin DD(E), primary screen, biochemical, fluorescence polarization, human fibrin, Tn7 probe; FP displacement of FITC-Tn7 peptide from fibrin DD(E); 0% = median of compound wells per plate; Fibrinogen beta chain (Homo sapiens), P02675; actives 0.13% (n = 370,000); inhibition, % at 8.3 µM; AID 720508, 2013;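 active = inhibition above the mean of compounds falling within the control limits plus 3 SD of them, cut at about 14% in these data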
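Assay system: Human fibrin DD(E) protein | Medium: Tris buffer with calcium and detergent, pH 7.8 | Reagent: 0.1 µM fluorescent Tn7 | Compound dosing: Single point at 8.3 µM | Times: 10 min preincubation, 3 h with tracer, room temperature | Detection: Fluorescence polarization of the labelled Tn7 tracer | Controls: Aha-Tn7 high control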
Tn7 DDE conf = inhibitors of Tn7 peptide binding to fibrin DD(E), confirmation, biochemical, fluorescence polarization, human fibrin, Tn7 probe | shares compounds with DDE Tn7 FP inh | FP displacement of TRITC-Tn7 peptide from DD(E); 0% set at plate's compound-well median | inhibition, % at 8.3 µM | actives 5% (n = 460) | AID 720628, 2013;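 active = inhibition above the campaign cutoff, the mean of compounds within control limits plus 3 SD, cut at about 14% in these data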;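 also: displacers lower polarization since freed probe rises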
Tn7 DDE ctr = DD(E)-Tn7 binding inhibition, counter-screen; actives 3% (n = 460); shares compounds with DDE Tn7 FP inh; AID 720633; inhibition, % at 8.3 µM; fibrin DD(E), TRITC-Tn7 probe displacement, fluorescence polarization;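 active = inhibition above the cutoff, the mean of compounds lying between the control bounds plus 3 SD of those compounds, cut at about 17% in these data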
A number is an active result; 0 = inactive; - = no result given.

SMILES	MBD2 DNA inh	TDP2 inh	DDE Tn6 FP inh	LEDGF integ inh	UHRF1 MBD2 ctr	DDE Tn7 FP inh	Tn7 DDE conf	Tn7 DDE ctr
O=C(CCc1nnc(Cc2ccc(-c3ccccc3)cc2)o1)N1CCCC1	0	0	0	0	0	16	0	0
O=S(=O)(c1ccc(SCc2ccc(Br)cc2)nc1)N1CCCCC1	0	0	0	0	0	14	0	0
COc1cccc(NC(=O)COC(=O)c2ccc(S(=O)(=O)NCc3ccco3)cc2)c1	0	0	0	0	0	15	0	0
CN(C)S(=O)(=O)c1ccc(C(=O)NCC(=O)N/N=C/c2cccs2)cc1	0	0	0	0	0	15	0	0
CCCCCCCCN1C(=O)[C@@H](CC(=O)NCCc2ccccc2OC)C[C@@]2(C(=O)OC)C1=C[C@H](C(C)(C)C)O[C@@H]2C	0	0	0	0	0	0	-	-
Cn1c(=O)c(=O)n(C)c2cc(S(=O)(=O)N3CCN(c4ccccc4Cl)CC3)ccc21	0	0	0	0	0	0	-	-
CCCCCCN1CCS(=O)(=O)N(Cc2ccc(OC)cc2)C(C(=O)OC)C1 (centres undefined)	0	0	0	0	0	0	-	-
COCCCNC(=O)C[C@H]1C[C@@]2(C(=O)OC)C(=C[C@H](C3CCCC3)O[C@@H]2C)N(Cc2ccc(Cl)cc2Cl)C1=O	0	0	0	0	0	0	-	-
O=C1[C@H](Cc2ccccc2)NCC=CC[C@H](c2ccco2)N1Cc1ccccc1	0	0	0	0	0	16	0	0
O=C(N/N=C/c1sc(=O)[nH]c1-[n+]1ccc2ccccc2c1)c1ccccc1[O-]	0	0	0	0	0	20	0	0
O=C(c1ccc(=O)[nH]c1)N1CCN(S(=O)(=O)c2ccccc2)CC1	0	0	0	0	0	0	-	-
CC(=O)c1ccccc1NC(=O)CCCNC(=O)c1ccc(Cl)cc1	0	0	0	0	0	15	0	0
COC(=O)C(CCSC)NC(=O)c1cc2c(n(-c3ccccc3)c1=O)CCCC2=O (centres undefined)	0	0	0	0	0	15	0	0
NC(=O)C1CCN(C(=S)NCc2ccc3c(c2)OCO3)CC1	0	0	0	0	0	15	0	0
COc1ccc(CCNC(=O)CC2SC(=NCc3ccccc3)NC2=O)cc1 (centres undefined)	0	0	0	0	0	15	0	0
c1ccc(Cn2ccc3ccc(-c4ccc5ccn(Cc6ccc(-c7ccccc7)cc6)c5c4)cc32)cc1	0	0	0	0	0	0	-	-
COc1ccc([C@H]2CC(=O)C=C(c3ccc(Cl)c(F)c3)C2)cc1	0	0	0	0	0	14	0	0
CCOC(=O)CN1C(=O)[C@]2(OCCC=C[C@H]2C)c2cc(OC)ccc21	0	0	0	0	0	0	-	-
Cc1ccccc1C(=O)NCC(C)NC(=O)c1ccccc1C (centres undefined)	0	0	0	0	0	14	0	0
CN(C)NC(=S)NC(=O)C12CC3CC(CC(C3)C1)C2	0	0	0	0	0	0	-	-
COc1ccc2c(c1)CO[C@H]([C@H](O)COC(C)=O)[C@H]2/C=C/c1ccccc1	0	0	0	0	0	15	0	0
COc1ccc([C@@H]2C[C@@H](c3ccccc3)Oc3c(C)ccc(C(C)C)c32)cc1	0	0	0	0	0	14	0	0
O=C(NC(=S)Nc1ccccc1N1CCCCC1)c1ccco1	0	0	0	0	0	0	-	-
Cc1cc(=O)n(Cc2ccco2)c(=S)[nH]1	0	0	0	0	0	16	0	0
Cc1cc(NS(=O)(=O)c2ccc(NC(=O)Cc3ccc([N+](=O)[O-])cc3)cc2)no1	0	0	0	0	0	14	0	0
SMILES	MBD2 DNA inh	TDP2 inh	DDE Tn6 FP inh	LEDGF integ inh	UHRF1 MBD2 ctr	DDE Tn7 FP inh	Tn7 DDE conf	Tn7 DDE ctr
Nc1c(C(=O)Nc2ccccc2F)sc2nc(-c3ccco3)ccc12	0	0	0	0	0	0	-	-
CC(C)N1CCCCC(NC(=O)c2cccs2)C1=O (centres undefined)	0	0	0	0	0	0	-	-
Nc1ccn([C@@H]2O[C@H](C(=O)N[C@H](Cc3ccccc3)C(=O)NCc3cccc4c3OCO4)[C@@H](O)[C@H]2O)c(=O)n1	0	0	0	0	0	0	-	-
COc1ccc(C(=O)N2CCN(c3ccc(NC(=O)c4ccco4)cc3)CC2)cc1	0	0	0	0	0	14	0	0
COC(=O)[C@@H]1C[C@@]2(c3ccccc3)c3ccccc3N(S(=O)(=O)c3ccccc3)[C@H]2N1C(=O)CNC/C=C(\C)CCC=C(C)C	0	0	0	0	0	0	-	-
O=C(C(=Cc1ccccc1)c1ccccc1)c1ccccc1	0	0	0	0	0	16	0	0
COc1ccc([C@@H]2C[C@@H](c3ccccc3)Oc3cc(C)cc(C)c32)cc1	0	0	0	0	0	0	-	-
CCOC(=O)C(C)(C)Oc1cccc2c1S(=O)(=O)c1ccccc1-2	0	0	0	0	0	14	0	0
O=C(c1ccccc1)N1CCc2ccccc21	0	0	0	0	0	0	-	-
COc1ccccc1NS(=O)(=O)c1cccc(C(=O)NCC(c2ccco2)N(C)C)c1 (centres undefined)	0	0	0	0	0	14	0	0
COC(=O)C1=C(C)N(C)C(=NCC2CC2)NC1c1cccc(F)c1 (centres undefined)	0	0	0	0	0	0	-	-
CCOc1cc(C(C(=O)NCC2CCCO2)N(C(=O)Cn2nnc3ccccc32)c2ccc(NC(C)=O)cc2)ccc1O (centres undefined)	0	0	0	0	0	31	0	0
CN(C)CCCN1CC(=O)N2CCc3ccc(Br)cc3C2CC1=O (centres undefined)	0	0	0	0	0	0	-	-
CCN(CC)c1ccc(NC(=O)Nc2ccc(C(C)=O)cc2)cc1	0	0	0	0	0	0	-	-
O=c1ccc(-c2ccc(S(=O)(=O)N3CCCCC3)o2)n[nH]1	0	0	0	0	0	14	0	0
Cc1ccc(N2C(=O)c3cccc4c(N)ccc(c34)C2=O)c2cccnc12	0	0	0	0	0	19	0	0
Cc1ccc(/C=N/N2C(=O)C3C(C2=O)C2C=CC3C23CC3)o1 (centres undefined)	0	0	0	0	0	14	0	0
